Here are results for one molecule from ChEMBL document CHEMBL3352136, “Vinylated linear P2 pyrimidinyloxyphenylglycine based inhibitors of the HCV NS3/4A protease and corresponding macrocycles” (Bioorg Med Chem, 2014).

The structures appear in SMILES notation.

In data set [1] the target is Hepatitis C virus serine protease, NS3/NS4A (Hepatitis C virus, UniProt A3EZI9+D2K2A8). Briefly: Inhibition of HCV genotype 1a NS3/4A protease using Ac-DED(Edans)EEAbu-psi[COO]ASK(Dabcyl)-NH2 as substrate by FRET assay. Set-up: species or system Hepatitis C virus subtype 1a. The method, boiled down: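 Full-length NS3/4A (protease–helicase/NTPase, genotype 1a) measured by FRET. Buffer: 50 mM HEPES pH 7.5, 10 mM DTT, 40% glycerol, 0.1% n-octyl-β-D-glucoside, 3.3% DMSO. Ki values derived.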

In data set [2] the target is Hepatitis C virus serine protease, NS3/NS4A (Hepatitis C virus, UniProt A3EZI9+D2K2A8, A156T). Briefly: Inhibition of HCV NS3/4A protease A156T mutant using Ac-DED(Edans)EEAbu-psi[COO]ASK(Dabcyl)-NH2 as substrate by FRET assay. Further details: species or system Hepacivirus hominis.
Data set [3] has as its system Hepatitis C virus. Briefly: Antiviral activity against HCV genotype 1b infected in human Huh-7 cells by firefly luciferase assay. It is filed as functional, cell-based, Hepacivirus hominis. The method in brief:
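Huh-7 cells carrying a subgenomic HCV genotype 1b replicon with firefly luciferase reporter; EC50 derived from luciferase signal.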

The target in data set [4] is Hepatitis C virus serine protease, NS3/NS4A (Hepatitis C virus, UniProt A3EZI9+D2K2A8, D168V). Briefly: Inhibition of HCV NS3/4A protease D168V mutant using Ac-DED(Edans)EEAbu-psi[COO]ASK(Dabcyl)-NH2 as substrate by FRET assay. Further details: species or system Hepacivirus hominis.
Data set [5] relates to Liver microsome. Briefly: Half life in human liver microsomes preincubated for 5 mins by LC/MS/MS analysis. Particulars: microsomes. The format is ADME. The method in brief:
(§1)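 Compound at 1 µM preincubated 5 min at 37 °C with pooled human liver microsomes (0.5 mg/mL) in 0.1 M potassium phosphate pH 7.4. Reaction started with NADPH (1 mM final) and stopped at 0, 5, 15 and 40 min with ice-cold acetonitrile containing internal standard. LC/MS/MS read-out. ln(% remaining) regressed linearly on time; t1/2 and Clint derived assuming first-order kinetics. Dextromethorphan (3 µM) and midazolam (5 µM) served as CYP2D6/CYP3A4 controls.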
(In general: Liver microsomes are a subcellular fraction often used to study metabolism.)

For data set [6], the system named is Liver microsome. Briefly: Intrinsic clearance in human liver microsomes preincubated for 5 mins by LC/MS/MS analysis. Particulars: microsomes, 5 min. It is filed as ADME. The method, boiled down: as §1
Data set [7] addresses Hepatitis C virus serine protease, NS3/NS4A (Hepatitis C virus, UniProt A3EZI9+D2K2A8, R155K). Briefly: Inhibition of HCV NS3/4A protease R155K mutant using Ac-DED(Edans)EEAbu-psi[COO]ASK(Dabcyl)-NH2 as substrate by FRET assay. Further details: species or system Hepacivirus hominis.
Data set [8] is described as follows: Apparent permeability from apical to basolateral side in human Caco2 cells. The format is ADME, cell-based. Particulars: Caco-2. The method, boiled down:
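Caco-2 monolayers on polycarbonate filter inserts, cells kept in 90% air/10% CO2. Compound diluted from 10 mM DMSO stock to 10 µM (final DMSO 0.1%) in FASSIF pH 7.4 on apical donor side. Receiver is HBSS pH 7.4 with 1% (w/v) BSA. Run at 37 °C with 500 rpm stirring. Receiver sampled at 15, 30 and 60 min, donor sampled at 60 min for mass balance. Membrane integrity checked afterwards, LC/MS/MS read-out, at least triplicates.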
(Passage across Caco-2 layers is used to estimate intestinal permeability.)

With `COc1cc(Oc2ccc(C3NC(=O)[C@H](NC(=O)OC(C)(C)C)CCCCC/C=C/CCCS(=O)(=O)NC(=O)c4ccccc4NC3=O)cc2)nc(-c2ccccc2)n1` (single isomer, unassigned; diastereomer 2), the Ki (commonly the dissociation constant of the complex between target and ligand, obtained from inhibition or displacement) in data set [1] was found to be 80 nM; in data set [2], 160 nM; in data set [4] it was 600 nM; in data set [7] it was 220 nM. Moreover, the concentration giving a half-maximal response (EC50) – broadly, the concentration needed to bring the measured effect to its halfway point – in data set [3] is 15000 nM. The same molecule returned a t1/2 in data set [5] of 10 min. Also, the microsomal intrinsic clearance in data set [6] worked out at 137 µL/min/mg. In addition, the Papp (as a rule, a coefficient for how fast a substance crosses the barrier) in data set [8] worked out at 0.15 ×10⁻⁶ cm/s.
